Usually Ki stands for the equilibrium dissociation constant of an inhibitor or competing ligand from its target. Read a high Ki as lower affinity.

The assay concerns the target T1, Fe(3+)-Zn(2+) purple acid phosphatase (Phaseolus vulgaris, UniProt P80366).
T1 sequence (P80366 whole entry): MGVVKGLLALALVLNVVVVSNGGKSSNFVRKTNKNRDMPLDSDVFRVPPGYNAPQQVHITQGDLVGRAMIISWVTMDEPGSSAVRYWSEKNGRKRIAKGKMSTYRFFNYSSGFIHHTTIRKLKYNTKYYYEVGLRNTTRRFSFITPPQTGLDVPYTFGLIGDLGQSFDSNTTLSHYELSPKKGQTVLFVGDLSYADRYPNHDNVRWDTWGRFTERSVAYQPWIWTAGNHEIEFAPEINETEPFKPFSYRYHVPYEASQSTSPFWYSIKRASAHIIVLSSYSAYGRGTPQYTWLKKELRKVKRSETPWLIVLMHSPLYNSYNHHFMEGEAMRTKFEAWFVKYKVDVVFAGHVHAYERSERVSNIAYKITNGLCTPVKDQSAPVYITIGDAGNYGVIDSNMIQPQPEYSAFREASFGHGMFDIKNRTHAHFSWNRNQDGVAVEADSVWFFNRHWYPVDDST
The experiment in a line: Competitive inhibition of red kidney bean PAP using varying levels of pNPP as substrate measured at pH 6.2 by UV-vis spectrophotometric analysis. In short, it runs like this: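 Red kidney bean PAP (rkbPAP), purified, at 8.4 nM. p-NPP 1–15 mM in 0.1 M MES pH 6.2 with 25% DMSO, 25 °C. p-Nitrophenol formation followed at 405 nm (Δε 1834.4 mol−1 L cm−1). Inhibitor concentration varied; competitive constant Kic from non-linear regression using a general inhibition equation.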
Regarding `CCCCCCCCCCCCOC(c1cccc2ccccc12)P(=O)(O)O` (stereo unspecified), the Ki is 4500 nM.
Consider `CCCCCCCCCCCCCCCCOC(c1cccc2ccccc12)P(=O)(O)O` (stereo unspecified), for which the inhibitory constant (Ki) stood at 400 nM.
The molecule `CCCCCCCCCCCCCCCCCCOC(c1cccc2ccccc12)P(=O)(O)O` (stereo unspecified) came in with an inhibition constant (Ki) of 500 nM.
In turn, `CCCCCCCCCCCCCCCCCCCCCCOC(c1cccc2ccccc12)P(=O)(O)O` (stereo unspecified) came in with a Ki of 14000 nM.
In turn, `CCCCCCCCCCCCCCOC(c1cccc2ccccc12)P(=O)(O)O` (stereo unspecified) registered a Ki of 200 nM.
In the case of `CCCCCCCCCCCCCCCCCCCCOC(c1cccc2ccccc12)P(=O)(O)O` (stereo unspecified) it was 800 nM.

(Values after BindingDB's records for doi:10.1016/j.ejmech.2019.111611 (The University of Queensland, 2019).)
